The list is not random: actives were taken first. Their share in the collection is about 1.7%.
Vif inh: HIV Vif self-association inhibitors, primary screen, imaging, HEK293T, single point; HEK293T cells, Vif self-association by quenched fluorescence, 24 h; actives 0.35% (n = 340,000); inhibition, % at 7.49 µM; in the data active = inhibition above about 50%, passing the limit was not always enough
C2C12 statin: suppressors of statin myotoxicity in C2C12 myotubes, primary screen, cell-based, single point, plate reader | rescue of ATP level, % at 7.49 µM | actives 0.78% (n = 330,000) | C2C12 myotubes + simvastatin, ATP luminescence, 48 h; scaled: DMSO 0, geranylgeraniol control 100;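 active = mean ATP rescue above about 67%, or every replicate alone reaching that limit, limit read from the data, passing the limit was not always enough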;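 also: myotubes were challenged with 10 µM simvastatin during compound exposure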
SR-BI DiI-HDL act: activators of SR-BI mediated DiI-HDL uptake, primary screen, ldlA[mSR-BI] CHO cells, DiI fluorescence | 3 h; 100 = double the neutral-control signal | activation, % at 12.5 µM | actives 0.096% (n = 320,000) | AID 504775, 2011;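 active = mean replicate activation of at least 60% and every replicate at or above 60%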;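 also: 0% = median plate neutral-control signal and 100% = twice that signal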
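Test system: SR-BI-overexpressing, LDLR-lacking CHO cells. Measured by: DiI fluorescence, bottom read. Medium: Ham's F12 with 0.5% BSA, HEPES 25 mM, pH 7.4. Timing: 3 h uptake period with compound, 37 °C.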
SR-BI DiI inh: inhibitors of SR-BI mediated HDL lipid uptake, primary screen, ldlA[mSR-BI] cells, fluorescence, single point. actives 0.96% (n = 320,000). inhibition, % at 12.5 µM. AID 488896, 2010. ldlA[mSR-BI] CHO cells, DiI-HDL uptake fluorescence, 3 h;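 active = mean replicate inhibition of at least 70% and a set share of replicates each scoring 70 or more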;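 also: 0% = median of neutral control wells and 100% = median of positive control wells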
Target sequence (Q61009 whole entry, looked up): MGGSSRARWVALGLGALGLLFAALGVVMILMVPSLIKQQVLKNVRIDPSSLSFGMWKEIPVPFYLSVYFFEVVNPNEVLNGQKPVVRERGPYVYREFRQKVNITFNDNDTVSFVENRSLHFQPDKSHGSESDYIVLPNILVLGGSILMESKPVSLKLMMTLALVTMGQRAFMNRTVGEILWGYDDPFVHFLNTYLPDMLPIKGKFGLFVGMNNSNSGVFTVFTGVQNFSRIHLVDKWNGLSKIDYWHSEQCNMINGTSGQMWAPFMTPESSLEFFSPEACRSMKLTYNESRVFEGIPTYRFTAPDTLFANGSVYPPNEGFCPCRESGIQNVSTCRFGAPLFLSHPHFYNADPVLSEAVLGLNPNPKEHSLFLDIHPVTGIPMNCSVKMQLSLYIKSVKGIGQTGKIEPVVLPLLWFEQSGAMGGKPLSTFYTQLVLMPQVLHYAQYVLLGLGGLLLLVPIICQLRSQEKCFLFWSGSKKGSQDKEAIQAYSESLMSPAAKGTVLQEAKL
Active calls of the source: *; . = no result given.

SMILES	Vif inh	C2C12 statin	SR-BI DiI-HDL act	SR-BI DiI inh
CSc1cc(-c2ccc(Cl)cc2)c(C(=O)N2CCCC2)s1	-7.8	126.0*	-31.7	31.7
CC(=O)Cn1c(=O)oc2ccccc21	-4.4	5.7	113.5*	-113.5
CN1[C@@H]2c3ccc(-c4ccccc4)c(=O)n3C[C@H]1[C@H](CO)[C@H]2C(=O)Nc1nccs1	.	-10.8	.	.
CCCCOc1nc2ccccc2nc1C(C#N)C(=O)NC1CCCCC1 (configuration not stated)	3.8	107.9*	-37.4	37.4
CCCCOc1ncnc2c1[nH]c1ccccc12	88.3*	1.4	3.0	-3.0
Cc1ccc2c(c1)C1CN(C)CCC1N2S(=O)(=O)c1ccc(C#N)cc1 (configuration not stated)	55.5*	-2.8	15.4	-15.4
Cc1ccc(-c2noc(CCCOc3ccc(Cl)cc3Cl)n2)cc1	-3.1	5.6	2.1	-2.1
COCCNC(=O)C[C@@H]1CC[C@@H]2[C@H](COc3ccc(NC(=O)c4cc(C)on4)cc3C(=O)N2C)O1	.	-13.2	.	.
O=C(NCC1CC1)[C@H]1[C@H](CO)[C@H]2Cn3c(ccc(-c4cccnc4)c3=O)[C@@H]1N2C(=O)C1CCC1	.	-7.6	.	.
Cc1ccc(S(=O)(=O)N(C(=O)c2ccncc2)c2ccc(OC(=O)c3ccncc3)c3ccccc23)c(C)c1	1.1	17.7	17.5	-17.5
CCn1c(COc2cccc(OC)c2)nnc1SCC(=O)NC1CCCC1	50.9*	12.0	.	.
COc1cccc(CNc2ccc3c(c2)CCC3)c1	59.8*	-40.5	-16.0	16.0
CCCNC(=O)N1C[C@@H](O)COC[C@H]2O[C@H](CC(=O)N[C@H]3CCN(Cc4ccccc4)C3)CC[C@@H]21	.	-18.5	.	.
COC(=O)COc1ccc(/C=N/NC(=O)CN(c2ccccc2OC)S(=O)(=O)c2ccccc2)cc1	56.6*	0.7	-52.1	52.1
CCn1c(SCC(=O)NCC2CCCO2)nnc1-c1c[nH]c2ccccc12 (configuration not stated)	-19.6	.	-13.0	13.0
O=C(C[C@H]1C[C@@H]2c3cc(NC(=O)C4CCC4)ccc3O[C@@H]2[C@H](CO)O1)NCc1ccc(-c2ccccc2)cc1	.	-77.0	.	.
COc1cccc(C(=O)Nc2ccc3nc(N4CCOCC4)cc(C)c3c2)c1	.	-3.8	-78.5	78.5*
CC(C)(C)c1nnc(N/N=C/c2cc(Br)ccc2O)n(N)c1=O	-10.0	.	-115.1	115.1*
O=C(Nc1ccc(-c2csc(Nc3ccccc3)n2)cc1)c1ccccc1	.	.	-86.0	86.0*
CCCN1CCCc2ccccc21	-0.3	-41.8	-9.2	9.2
COc1ccc(-c2cc(C(F)(F)F)nc(S(=O)(=O)CCCC(=O)Nc3cccnc3Cl)n2)cc1OC	115.2*	.	11.8	-11.8
O=C1/C(=C/c2cccnc2)SC(=S)N1Cc1ccco1	-6.6	.	10.2	-10.2
CC1(C)CC(C(=O)Nc2nccs2)CCO1 (configuration not stated)	2.0	120.9*	.	.
COc1cc(NC(=O)c2ccco2)c(OC)cc1NC(=O)Nc1ccccc1Cl	-2.0	-33.0	-94.5	94.5*
CC(=O)Nc1ccc(-c2c(C)cc3oc(=O)cc(-c4ccccc4)c3c2C)cc1	-1.8	-15.5	-66.6	66.6
SMILES	Vif inh	C2C12 statin	SR-BI DiI-HDL act	SR-BI DiI inh
CN1C(=O)c2cc(NC(=O)Cc3cccs3)ccc2OC[C@H]2O[C@@H](CC(=O)NCc3ccc(-c4ccccc4)cc3)CC[C@@H]21	.	45.4	.	.
Cc1ccc(-c2nc3ccccc3[nH]2)cc1NC(=O)c1ccco1	2.1	116.0*	-49.7	49.8
COC(=O)c1ccc(NC(=O)c2cccc(NC(=O)c3ccccc3)c2)cc1	4.6	-13.5	-73.2	73.2*
CC(=O)c1cccc(NC(=O)c2ccc(OCc3c(C)noc3C)cc2)c1	-3.3	-2.9	-62.8	62.8
CCOc1cc(-c2nc(-c3ccc(OC)cc3)no2)cc(OCC)c1OCC	-2.4	.	-75.1	75.1*
C[C@@H]1CCCCO[C@@H](CN(C)C(=O)Nc2ccc3c(c2)OCO3)[C@H](C)CN([C@@H](C)CO)C(=O)c2cc(N(C)C)ccc2O1	.	-31.6	.	.
N#CC1=C(N)NC(SCC(=O)c2ccc(Br)cc2)=C(C#N)C12CCCCC2	-4.3	.	-25.7	25.7
CC1CCN(S(=O)(=O)c2ccc3c(c2)oc(=O)n3CC(=O)N2c3ccccc3CC2C)CC1 (configuration not stated)	-2.1	10.0	-72.8	72.8*
C[C@H](CO)N1C[C@H](C)[C@@H](CN(C)Cc2ccc(F)cc2)Oc2ncc(C#Cc3cccnc3)cc2C1=O	.	6.0	.	.
O=[N+]([O-])c1cccc(NC(=S)Nc2nc(-c3ccccc3Cl)cs2)c1	-32.3	-43.2	-84.4	84.4*
CN1C2CCC1/C(=C\c1ccc(F)cc1)C(=O)/C2=C/c1ccc(F)cc1	-1.0	.	-7.8	7.8
Cc1nn2c(COc3ccc(NC(=O)c4ccccc4Cl)cc3)nnc2c2ccccc12	98.6*	16.3	-9.4	9.4
CCCCn1c(-c2ccncc2)nc2c1c(=O)[nH]c(=O)n2CC(C)C	56.9*	.	27.7	-27.7
Cc1ccc(C(=O)NC2CCCC2)cc1S(=O)(=O)N1CCCCC1	.	.	.	-8.2
CC(=O)NC(=S)Nc1ccc(NC(=S)NC(=O)/C=C/c2ccco2)cc1	3.3	.	-41.7	41.7
Cc1noc(C)c1S(=O)(=O)Nc1ccc2c(c1)CC(=O)N([C@H](C)CO)C[C@@H](C)[C@@H](CN(C)CC1CCCCC1)O2	.	58.0	.	.
COC(=O)N1C(=O)[C@@](c2ccc(OC)cc2)(C(C)C)N1C(=O)OC	10.6	-4.2	-0.2	0.2
Nc1ncnc2c1ncn2C1OC(COP(=O)(O)O)C(O)C1O (configuration not stated)	65.6*	-1.4	13.5	-13.5
O=C(CCSc1nc(-c2ccco2)cc(C(F)(F)F)n1)Nc1ccc2c(c1)OCO2	-2.3	96.3*	5.2	-5.2
Cc1noc(C)c1S(=O)(=O)Nc1ccc2c(c1)CC(=O)N([C@@H](C)CO)C[C@H](C)[C@H](CN(C)Cc1ccc(Cl)c(Cl)c1)O2	.	35.1	.	.

Compound activity: PubChem, Broad Institute
